# Source: PubChem
# An excerpt weighted towards active compounds, which were near 1.7% of everything screened.
# CAL PDZ FP-1 – blocks peptide binding to the human CAL PDZ domain | Q9HD26 | purified CAL PDZ, TMR-peptide fluorescence polarization, 1 h | inhibition, % at 24.9 µM | 300,000 compounds, 0.92% hits | AID 602252;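 active means mean inhibition of at least 30% with at least half of replicates also reaching 30%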;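 further: 0% = DMSO neutral control and 100% = excess unlabeled competitor peptide PRC23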
# CAL PDZ FP-2 – blocks peptide binding to human CAL PDZ domain; purified CAL PDZ, TMR-peptide fluorescence polarization, 1 h; inhibition, % at 20 µM; AID 504414; 330,000 compounds, 0.02% hits; Q9HD26;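 active means highest replicate inhibition of at least 40%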;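 further: plate controls were DMSO neutral control wells for no effect and unlabeled competitor peptide control wells for full effect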
#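 Material: tagged CAL PDZ domain; buffer or medium: 25 mM sodium phosphate pH 7.4, 150 mM NaCl, TCEP, IgG, Thesit; compound dosing: single point, 20 µM; schedule: 1 h incubation at room temperature before polarization reading; measured by: FP readout, S and P plane fluorescence; read-out basis: percent inhibition from loss of millipolarization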
# ARNT TACC3 PPI – ARNT/TACC3 interaction disruption. Q9Y6A5. AlphaScreen His-ARNT PAS-B/GST-TACC3 binding, luminescence; TACC3 fragment carries E629A point mutation. inhibition, % at 9.99 µM. 390,000 compounds, 0.66% hits;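 active means mean inhibition of replicates at least 50% and at least half of replicates each reaching 50%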;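 further: 0% = complete ARNT plus TACC3 wells and 100% = ARNT alone without TACC3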
# CFTR F508del cor – correctors of CFTR F508del function in bronchial epithelial cells | activity (quench increase), % at 7.58 µM | 350,000 compounds, 0.36% hits | CFBE cells, YFP halide quenching; stimulated with forskolin plus potentiator P3; % fluorescence drop versus neutral controls;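 active means mean added fluorescence quench of at least 8% versus neutral control, with both replicates also reaching 8%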;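 further: cells transiently co-express mutant CFTR-F508del with the halide-sensitive YFP; corrector assay measuring rescue of mutant channel to the surface after 24 h compound exposure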
# miR122 inh – miR-122 inhibition in Huh7 cells. 340,000 compounds, 0.3% hits. Huh7 miR-122 Renilla luciferase sensor, 48 h; neutral wells = 0, positive control = 100. activation (reporter increase), % at 12.5 µM;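 active means mean replicate activation score at least 90 and every replicate individually at or above 90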;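 further: higher luciferase means less miR-122 activity so hits act as miR-122 inhibitors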
# PGC1a acetyl inh – PGC1a acetylation modulation, inhibitor mode; U2OS PGC1a acetylation, AlphaScreen anti-acetyl-lysine; with virally co-expressed GCN5 acetyltransferase; inhibition, % at 15.6 µM; 350,000 compounds, 0.17% hits; AID 651687;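 active means every replicate shows inhibition of at least 40%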;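 further: 0% = neutral control wells and 100% = positive control wells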
# Starred values were filed as active, the others as inactive; · = no result shown; + = active, no number; [ ] = another dose, or the depositor's remark.
SMILES,CAL PDZ FP-1,CAL PDZ FP-2,ARNT TACC3 PPI,CFTR F508del cor,miR122 inh,PGC1a acetyl inh
CO[C@H](C(=O)N(C)C[C@@H]1OCc2ccccc2-c2c(n(C)c3ccccc23)C(=O)N([C@H](C)CO)C[C@H]1C)c1ccccc1,·,·,·,1,·,1
CC(=O)c1c(C)[nH]c(C(=O)OCc2nnc(-c3ccc([N+](=O)[O-])cc3)o2)c1C,·,-1,10,9.2*,4,5
Cc1ccc(S(=O)(=O)Nc2cccc3c2O[C@H](CN(C)C(=O)Nc2ccccc2)[C@H](C)CN([C@H](C)CO)C3=O)cc1,·,·,-3,-1,8[16.7 µM],-1
COc1ccc(CO/N=C/c2c(C)[nH]c(=O)[nH]c2=O)cc1,-4,0,-3,·,-4,3
COc1ccc(Cn2c(=O)n(Cc3ccco3)c(=N)c3c4c(sc32)COC(C)(C)C4)cc1,59*,-2,-3,·,-1,-10
NC(=O)CSc1nnc(-c2cccs2)n1Cc1ccco1,·,-1,-3,-32,-4,-6
O=C(CNC(=O)c1cccs1)N/N=C/c1ccc(Cl)cc1,·,-2,1,-1,-2,-9
COc1ccc(CCNC(=O)Cn2c(=O)n(-c3ccc(F)cc3F)c(=O)c3sccc32)cc1OC,32*,·,-5,-2,72,-5
Cc1onc(-c2c(Cl)cccc2Cl)c1C(=O)N1CCN(c2ncccn2)CC1,51*,1,1,-4,·,-16
Cc1ccc(C(=O)NCCCN2CCOCC2)cc1N1CCCC1=O,40*,·,-9,·,-19,11
Cc1ccc(S(=O)(=O)Nc2cccc3c2O[C@@H](CN(C)Cc2ccc4c(c2)OCO4)[C@H](C)CN([C@H](C)CO)C3=O)cc1,·,·,-15,1,-1[16.7 µM],·
O=C(N/N=C/c1ccccn1)c1cc([N+](=O)[O-])cc([N+](=O)[O-])c1,1,1,61*,-3,-1,9
O=C(NNS(=O)(=O)c1ccc(Cl)cc1)c1cccs1,-4,23,-7,0,116*,·
CC(=O)n1cc(/C=N/NC(=O)c2ccc(Cl)cc2)c2ccccc21,-3,0,-5,0,3,7
CCn1ccnc1CNCc1ccc(OCC(O)CN(C)Cc2ccccc2)cc1 (stereo not given),1,-2,47*,1,-7,-1
C[C@@H]1CN([C@H](C)CO)C(=O)c2cc(NS(=O)(=O)c3ccccc3)ccc2O[C@@H]1CN(C)C(=O)Nc1ccc(C(F)(F)F)cc1,·,·,·,-4,4[16.7 µM],7
C[C@@H]1CN([C@@H](C)CO)C(=O)c2cccc(NS(=O)(=O)c3cccs3)c2O[C@@H]1CN(C)CC1CCCCC1,·,·,2,0,7[16.7 µM],·
CCN(CC)S(=O)(=O)c1cc(NS(=O)(=O)c2cccc(Cl)c2)ccc1C,·,-1,1,-3,254*,·
COc1cc([N+](=O)[O-])cc(/C=N/NC(=O)CSc2ccccn2)c1O,1,-3,39,2,·,0
COc1cc2c(cc1OC)-c1cc(Nc3ccccc3C)nc(=O)n1CC2,-7,-2,23,2,-16,8
CC1=CC2=NC(=O)/C(=C\c3cccn3CCOc3ccccc3C)C(=N)N2O1,-2,-1,14,·,147*,3
C[C@H](CO)N1C[C@H](C)[C@H](CN(C)Cc2ccncc2)Oc2ccc(NC(=O)NC3CCCCC3)cc2CC1=O,·,·,12,-2,3[16.7 µM],6
Cc1nc(NCc2cccnc2)c2c3c(sc2n1)CCCC3,-4,-1,6,12*,-1,-2
CCN(CC)c1ccc(C=Nc2cccnc2Cl)c(O)c1,-34,-2,+,-1,-13,-8
Cc1ncc(CO)c(/C=N/NC(=O)c2ccccc2Br)c1O,-1,-3,61*,3,·,·
SMILES,CAL PDZ FP-1,CAL PDZ FP-2,ARNT TACC3 PPI,CFTR F508del cor,miR122 inh,PGC1a acetyl inh
O=C(C[C@@H]1CC[C@H](NC(=O)Nc2cccc(F)c2)[C@@H](CO)O1)NCC1CCCCC1,·,·,-11,-1,·,2
CCS(=O)(=O)Nc1ccc2c(c1)C(=O)N(C)[C@@H]1CC[C@H](CC(=O)NC)O[C@@H]1CO2,·,·,-2,1,8[16.7 µM],-3
CC(C)C#Cc1cnc2c(c1)C(=O)N([C@H](C)CO)C[C@H](C)[C@H](CN(C)C(=O)c1cccc(F)c1)O2,·,·,-7,2,-2[16.7 µM],7
COc1ccc(Br)cc1CN(C)C(=O)c1ccncc1,+,0,-2,0,·,·
CCN1/C(=C/C=C/c2oc3ccc(-c4ccccc4)cc3[n+]2CC)Oc2ccc(-c3ccccc3)cc21,36*,-4,-26,-35,-11,34
O=C(Nc1nnc(-c2ccncc2)o1)c1ccc2ccccc2c1,-4,-2,20,-5,·,-13
N#Cc1ccc(CSc2nnc(-c3cccc(S(=O)(=O)N4CCCCC4)c3)o2)cc1,44*,-1,-8,·,1,4
C=CCn1c(Cc2nc3ccc(Cl)cc3[nH]2)n[nH]c1=S,-1,-2,36*,·,3,9
C[C@@H]1CN([C@H](C)CO)C(=O)c2cccc(N(C)C)c2O[C@H]1CN(C)C(=O)Nc1ccccc1,·,·,-5,0,124*[16.7 µM],8
C=C(C)CNC(=S)N/N=C/C1=CCC2CC1C2(C)C (stereo not given),49*,0,8,·,·,·
O=C(COC(=O)Cc1ccc(Cl)cc1)NCc1ccc2c(c1)OCO2,-2,-2,-2,-3,1,·
CC(C)(C)c1csc(NC(=O)Cc2cccs2)n1,3,-3,12,9.7*,·,·
Cc1ccc(S(=O)(=O)Nc2ccc3c(c2)C(=O)N([C@@H](C)CO)C[C@H](C)[C@H](CN(C)S(=O)(=O)c2cn(C)cn2)OCCCC[C@@H](C)O3)cc1,·,·,-3,-3,1[16.7 µM],-8
CC(C)Oc1ncnc2c1[nH]c1ccccc12,·,-1,2,10*,-2,10
Nc1c(Cl)cc(N=Nc2ccccc2)cc1Cl,+,0,-1,-2,5,-3
CCOc1ccc2c(c1)C(C)=CC(C)(C)N2S(=O)(=O)c1ccc(F)cc1,·,0,-1,10*,13,9
COc1ccc(OCCCN2CCCCCC2)cc1,-3,-1,47*,·,1,12
O=c1cc(C=NNc2ccccc2)[nH]c(=O)[nH]1,-3,0,-4,-2,·,·
C[C@H]1CN([C@@H](C)CO)C(=O)Cc2cc(NC(=O)c3ccncc3)ccc2O[C@H]1CN(C)Cc1ccc(Cl)c(Cl)c1,·,·,·,2,2[16.7 µM],2
